The target in experiment [1] is D(2) dopamine receptor (Rattus norvegicus, UniProt P61169). Briefly: Activity at rat dopamine D2L receptor expressed in HEK293 cells assessed as inhibition of forskolin-stimulated cAMP production. Type of experiment: functional, cell-based. In outline: (§1)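 HEK293 cells stably expressing rat D2L, grown in DMEM with 5% fetal clone serum, 5% bovine calf serum and puromycin. Confluent monolayers were treated with ligands diluted in EBSS buffer (pH 7.4) with 5 µM forskolin and 500 µM IBMX. The reaction was stopped with 3% TCA. cAMP was measured in duplicate by [3H]cAMP competition with adrenal binding protein (2-3 h, 4 °C).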
Background: Changes in cAMP serve as a functional read-out for many G protein-coupled receptors.

Experiment [2] addresses T1, D(4) dopamine receptor (Homo sapiens, UniProt P21917).
T1 sequence (P21917 whole entry): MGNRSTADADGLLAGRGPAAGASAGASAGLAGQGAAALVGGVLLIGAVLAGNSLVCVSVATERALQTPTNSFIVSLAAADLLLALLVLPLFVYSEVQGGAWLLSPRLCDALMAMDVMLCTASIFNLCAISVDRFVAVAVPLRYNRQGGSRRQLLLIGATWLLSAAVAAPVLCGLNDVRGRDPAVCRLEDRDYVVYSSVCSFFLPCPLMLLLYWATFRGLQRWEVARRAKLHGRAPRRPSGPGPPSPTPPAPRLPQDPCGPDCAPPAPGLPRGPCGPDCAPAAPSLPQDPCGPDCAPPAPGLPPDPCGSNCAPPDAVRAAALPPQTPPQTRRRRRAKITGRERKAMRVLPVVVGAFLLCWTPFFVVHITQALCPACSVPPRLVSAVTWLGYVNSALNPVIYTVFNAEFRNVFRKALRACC
Type of experiment: functional, cell-based, HEK293.

Experiment [3] has as its target D(1A) dopamine receptor (Homo sapiens, UniProt P21728). The experiment in a line: Activity at human dopamine D1 receptor expressed in HEK293 cells assessed as stimulation of cAMP production. Type of experiment: functional, cell-based.
The target of experiment [4] is D(1A) dopamine receptor (Sus scrofa, UniProt P50130). Briefly: Displacement of [3H]SCH-23390 from dopamine D1-like receptor in porcine striata homogenate. In general terms: Displacement assays read how much labelled ligand stays bound in the presence of the test substance.
Experiment [5] concerns the target D(2) dopamine receptor (Rattus norvegicus) (UniProt P61169). The experiment in a line: Intrinsic activity at rat dopamine D2L receptor expressed in HEK293 cells assessed as inhibition of forskolin-stimulated cAMP production relative to dopamine. In kind it is functional, cell-based. In outline: as §1
Experiment [6] addresses T1, D(4) dopamine receptor. Briefly: Binding affinity to human cloned dopamine D4 receptor.
Experiment [7] addresses T2, Alpha-2A adrenergic receptor (Homo sapiens, UniProt P08913).
T2 sequence (P08913 whole entry): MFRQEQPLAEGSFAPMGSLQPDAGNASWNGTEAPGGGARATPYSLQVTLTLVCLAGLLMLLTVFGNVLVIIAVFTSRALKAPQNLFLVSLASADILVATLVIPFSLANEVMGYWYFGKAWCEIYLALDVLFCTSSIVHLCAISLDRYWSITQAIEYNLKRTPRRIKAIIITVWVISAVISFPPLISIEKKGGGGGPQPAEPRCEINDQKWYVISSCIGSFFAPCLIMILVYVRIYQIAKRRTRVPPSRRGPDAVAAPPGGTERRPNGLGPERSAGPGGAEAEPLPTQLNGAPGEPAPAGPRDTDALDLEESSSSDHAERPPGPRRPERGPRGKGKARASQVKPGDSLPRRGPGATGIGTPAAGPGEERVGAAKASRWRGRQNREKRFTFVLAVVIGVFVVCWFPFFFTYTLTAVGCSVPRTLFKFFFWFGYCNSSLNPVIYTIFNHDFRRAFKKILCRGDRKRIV
The experiment in a line: Binding affinity to human cloned adrenergic alpha 2A receptor.

Experiment [8] has as its target T3, Alpha-2B adrenergic receptor (Homo sapiens, UniProt P18089).
T3 sequence (P18089 whole entry): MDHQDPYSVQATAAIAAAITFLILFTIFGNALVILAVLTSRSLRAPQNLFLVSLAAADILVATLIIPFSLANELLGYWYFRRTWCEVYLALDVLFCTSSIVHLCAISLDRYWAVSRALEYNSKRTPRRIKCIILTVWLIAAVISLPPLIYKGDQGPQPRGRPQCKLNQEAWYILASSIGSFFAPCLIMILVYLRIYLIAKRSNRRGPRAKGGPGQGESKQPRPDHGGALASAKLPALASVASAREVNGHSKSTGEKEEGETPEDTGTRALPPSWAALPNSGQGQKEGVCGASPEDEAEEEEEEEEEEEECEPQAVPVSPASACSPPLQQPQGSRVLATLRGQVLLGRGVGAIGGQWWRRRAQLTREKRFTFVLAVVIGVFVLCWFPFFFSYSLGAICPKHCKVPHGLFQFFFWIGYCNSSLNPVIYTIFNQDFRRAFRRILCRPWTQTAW
Briefly: Binding affinity to human cloned adrenergic alpha 2B receptor receptor.

For experiment [9], the target named is T4, Alpha-2C adrenergic receptor (Homo sapiens, UniProt P18825).
T4 sequence (P18825 whole entry): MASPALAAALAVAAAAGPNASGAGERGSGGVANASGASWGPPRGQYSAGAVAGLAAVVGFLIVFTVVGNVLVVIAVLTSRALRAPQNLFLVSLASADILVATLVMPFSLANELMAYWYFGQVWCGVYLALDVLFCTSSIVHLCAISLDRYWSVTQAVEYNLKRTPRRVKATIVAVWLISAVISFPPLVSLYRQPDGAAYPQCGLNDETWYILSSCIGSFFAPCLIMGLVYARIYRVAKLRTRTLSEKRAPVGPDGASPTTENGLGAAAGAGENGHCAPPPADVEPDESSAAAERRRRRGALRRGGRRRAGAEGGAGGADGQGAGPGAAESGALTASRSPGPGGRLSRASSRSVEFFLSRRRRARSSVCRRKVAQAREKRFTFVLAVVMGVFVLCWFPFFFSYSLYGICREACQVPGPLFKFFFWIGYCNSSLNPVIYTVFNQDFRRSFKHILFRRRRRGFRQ
The experiment in a line: Binding affinity to human cloned adrenergic alpha 2C receptor receptor.

The target in experiment [10] is D(1B) dopamine receptor (Homo sapiens, UniProt P21918). The experiment in a line: Binding affinity to human cloned dopamine D5 receptor.
Experiment [11] deals with D(3) dopamine receptor (Homo sapiens, UniProt P35462). Briefly: Binding affinity to human cloned dopamine D3 receptor.
Experiment [12] deals with D(2) dopamine receptor (Homo sapiens, UniProt P14416). The experiment in a line: Binding affinity to human cloned dopamine D2 receptor.
Chain of D(2) dopamine receptor (Homo sapiens, UniProt P14416) (P14416 whole entry): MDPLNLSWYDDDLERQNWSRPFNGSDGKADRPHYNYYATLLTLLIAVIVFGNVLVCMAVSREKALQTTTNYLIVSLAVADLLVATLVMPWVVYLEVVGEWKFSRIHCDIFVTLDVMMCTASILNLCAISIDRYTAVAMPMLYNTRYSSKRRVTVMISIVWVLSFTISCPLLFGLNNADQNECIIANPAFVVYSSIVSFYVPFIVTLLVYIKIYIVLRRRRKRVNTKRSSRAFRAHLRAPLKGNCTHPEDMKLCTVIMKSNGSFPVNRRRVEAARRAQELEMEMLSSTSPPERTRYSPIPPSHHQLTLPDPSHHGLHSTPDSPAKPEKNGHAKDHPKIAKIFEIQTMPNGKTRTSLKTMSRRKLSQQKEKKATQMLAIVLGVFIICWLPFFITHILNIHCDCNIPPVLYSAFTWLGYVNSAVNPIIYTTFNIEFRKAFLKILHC

Chain of D(2) dopamine receptor (Rattus norvegicus, UniProt P61169) (P61169 whole entry): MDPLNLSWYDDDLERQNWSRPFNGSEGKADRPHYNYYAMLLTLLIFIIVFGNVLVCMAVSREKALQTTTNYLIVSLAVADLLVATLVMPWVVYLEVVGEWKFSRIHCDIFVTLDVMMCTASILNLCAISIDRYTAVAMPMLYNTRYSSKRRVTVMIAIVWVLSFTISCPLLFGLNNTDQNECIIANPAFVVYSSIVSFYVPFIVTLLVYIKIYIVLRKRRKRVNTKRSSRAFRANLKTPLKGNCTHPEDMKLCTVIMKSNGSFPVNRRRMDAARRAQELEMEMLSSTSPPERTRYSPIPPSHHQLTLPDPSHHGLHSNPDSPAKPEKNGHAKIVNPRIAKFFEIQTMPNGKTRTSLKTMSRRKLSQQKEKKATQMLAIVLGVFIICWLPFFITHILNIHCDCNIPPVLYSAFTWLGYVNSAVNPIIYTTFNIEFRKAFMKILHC
Chain of D(2) dopamine receptor (Rattus norvegicus) (P61169 whole entry): as above
Chain of D(3) dopamine receptor (P35462 whole entry): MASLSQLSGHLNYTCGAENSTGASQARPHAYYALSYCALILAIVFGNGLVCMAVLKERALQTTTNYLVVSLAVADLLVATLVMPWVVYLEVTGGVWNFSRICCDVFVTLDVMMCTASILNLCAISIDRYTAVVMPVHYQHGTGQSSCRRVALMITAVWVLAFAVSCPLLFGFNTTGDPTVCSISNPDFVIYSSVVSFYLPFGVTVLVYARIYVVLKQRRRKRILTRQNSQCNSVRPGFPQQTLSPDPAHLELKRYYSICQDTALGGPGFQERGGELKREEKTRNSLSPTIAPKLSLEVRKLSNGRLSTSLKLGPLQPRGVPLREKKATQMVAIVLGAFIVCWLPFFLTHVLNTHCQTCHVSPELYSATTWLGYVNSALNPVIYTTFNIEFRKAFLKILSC
Chain of D(1B) dopamine receptor (P21918 whole entry): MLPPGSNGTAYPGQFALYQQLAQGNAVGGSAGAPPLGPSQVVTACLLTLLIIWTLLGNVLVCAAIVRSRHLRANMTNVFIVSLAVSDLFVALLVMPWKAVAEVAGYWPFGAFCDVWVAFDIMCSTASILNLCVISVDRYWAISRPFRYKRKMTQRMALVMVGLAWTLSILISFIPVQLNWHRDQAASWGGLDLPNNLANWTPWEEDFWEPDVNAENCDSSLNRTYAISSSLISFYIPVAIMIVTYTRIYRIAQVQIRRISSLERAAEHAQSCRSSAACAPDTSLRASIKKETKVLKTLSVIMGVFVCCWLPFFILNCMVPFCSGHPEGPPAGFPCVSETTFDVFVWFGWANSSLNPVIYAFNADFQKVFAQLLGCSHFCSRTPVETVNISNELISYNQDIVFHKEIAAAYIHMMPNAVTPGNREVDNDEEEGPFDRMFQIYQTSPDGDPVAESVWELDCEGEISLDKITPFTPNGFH
Chain of D(1A) dopamine receptor (Sus scrofa, UniProt P50130) (P50130 whole entry): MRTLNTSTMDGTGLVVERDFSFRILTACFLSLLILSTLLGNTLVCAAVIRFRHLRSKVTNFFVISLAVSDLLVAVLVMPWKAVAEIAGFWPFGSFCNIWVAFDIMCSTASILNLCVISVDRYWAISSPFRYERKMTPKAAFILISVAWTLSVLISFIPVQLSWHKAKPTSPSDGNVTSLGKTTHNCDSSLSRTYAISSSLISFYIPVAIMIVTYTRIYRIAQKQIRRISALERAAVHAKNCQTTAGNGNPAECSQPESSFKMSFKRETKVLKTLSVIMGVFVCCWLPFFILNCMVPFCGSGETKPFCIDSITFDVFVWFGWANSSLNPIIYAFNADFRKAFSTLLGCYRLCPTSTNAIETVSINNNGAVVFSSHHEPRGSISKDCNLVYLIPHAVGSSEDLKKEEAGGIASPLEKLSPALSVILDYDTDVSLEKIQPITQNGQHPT
Chain of D(1A) dopamine receptor (Homo sapiens, UniProt P21728) (P21728 whole entry): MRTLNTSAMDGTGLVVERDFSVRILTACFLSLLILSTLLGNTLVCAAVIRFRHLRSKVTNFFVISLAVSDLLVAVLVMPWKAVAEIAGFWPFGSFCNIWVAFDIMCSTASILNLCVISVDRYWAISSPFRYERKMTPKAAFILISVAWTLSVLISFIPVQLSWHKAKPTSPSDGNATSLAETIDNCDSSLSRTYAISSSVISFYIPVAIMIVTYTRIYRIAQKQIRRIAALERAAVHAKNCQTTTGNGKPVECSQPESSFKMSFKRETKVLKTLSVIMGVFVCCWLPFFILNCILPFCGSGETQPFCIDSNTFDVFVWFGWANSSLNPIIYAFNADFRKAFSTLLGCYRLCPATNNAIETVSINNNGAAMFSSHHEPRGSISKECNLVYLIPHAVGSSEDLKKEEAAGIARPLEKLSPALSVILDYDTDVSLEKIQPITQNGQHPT

For the compound `CCCN1Cc2ccccc2C2c3cc(O)c(O)cc3OCC21` (racemic), the EC50 in [1] came out at 1600 nM; in experiment [2], 21 nM; in experiment [3], 1100 nM. The same compound showed a Ki in experiment [4] of 330 nM. For the same compound, the Intrinsic activity in experiment [5] worked out at 92%.

As for `Oc1cc2c(cc1O)[C@@H]1c3ccccc3CN[C@H]1CO2` (single isomer, unassigned), the EC50 is above 10000 nM in experiment [1] and 230 nM in experiment [2].

On to `CCCN1CCC[C@@H]2Cc3n[nH]cc3C[C@H]21`, for which, in experiment [5], the Intrinsic activity is 95%.

As to `Oc1cc2c(cc1O)[C@H]1c3ccccc3CN[C@@H]1CC2`, the Intrinsic activity in experiment [5] was 70%.

Consider `Oc1cc2c(cc1O)C1c3ccccc3CNC1CO2` (racemic) [DOXANTHRINE], for which the EC50 was above 10000 nM in experiment [1] and 110 nM in experiment [2]. Further, the inhibitory constant (Ki) in experiment [6] turned out to be 90 nM; in [7], 180 nM; in experiment [8] it was 10 nM; in experiment [9], 2 nM; in experiment [10], 7 nM; in [11] it was 390 nM. Moreover, the Ki in experiment [12] is 1910 nM.

For `Oc1cc2c(cc1O)[C@H]1c3ccccc3CN[C@@H]1CO2` (single isomer, unassigned), the 50% effective concentration (EC50) in experiment [1] was above 10000 nM; in [2], 95 nM.

Take `NCCc1ccc(O)c(O)c1`: in experiment [5], the Intrinsic activity is 100%.

As a reminder, the EC50 is the concentration needed to bring the measured effect to its halfway point. By Ki is commonly meant the equilibrium dissociation constant of an inhibitor or competing ligand from its target.

The record behind these values is ChEMBL document CHEMBL1137342 (J Med Chem, 2006).
